Source: ChEMBL document CHEMBL4425151, “Design, Synthesis, and Initial Evaluation of Affinity-Based Small-Molecule Probes for Fluorescent Visualization and Specific Detection of Keap1” (J Med Chem, 2016)
The source made the active and inactive calls. The calls are words filed in the database; no cut-off is given here.

Key:
[1] = target: T1, Kelch-like ECH-associated protein 1 (Homo sapiens, UniProt Q14145); experiment: Inhibition of FITC-labeled 9-mer Nrf2 peptide amide binding to human KEAP1 kelch domain (322 to 609 residues) expressed in Escherichia coli Arctic(DE3) cells incubated for 30 mins by fluorescence polarization assay
T1 sequence (Q14145 whole entry, the tested form may be a part): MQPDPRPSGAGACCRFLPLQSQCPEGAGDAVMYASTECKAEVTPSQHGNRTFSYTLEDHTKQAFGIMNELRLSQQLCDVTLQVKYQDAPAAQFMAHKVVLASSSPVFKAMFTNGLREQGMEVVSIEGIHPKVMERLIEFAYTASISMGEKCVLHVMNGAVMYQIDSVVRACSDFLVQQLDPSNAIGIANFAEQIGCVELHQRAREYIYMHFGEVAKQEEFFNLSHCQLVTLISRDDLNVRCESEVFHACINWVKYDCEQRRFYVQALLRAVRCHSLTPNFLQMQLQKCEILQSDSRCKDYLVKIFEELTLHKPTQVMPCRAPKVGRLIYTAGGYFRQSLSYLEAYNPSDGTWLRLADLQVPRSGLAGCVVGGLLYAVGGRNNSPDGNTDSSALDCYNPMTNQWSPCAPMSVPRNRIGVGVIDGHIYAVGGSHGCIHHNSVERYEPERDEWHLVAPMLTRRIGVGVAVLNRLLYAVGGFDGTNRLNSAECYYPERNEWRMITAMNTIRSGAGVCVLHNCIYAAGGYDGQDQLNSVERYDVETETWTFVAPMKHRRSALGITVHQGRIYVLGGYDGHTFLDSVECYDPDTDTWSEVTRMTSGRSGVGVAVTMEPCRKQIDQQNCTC

[2] = target: T1, Kelch-like ECH-associated protein 1; experiment: Binding affinity to KEAP1 kelch domain in human NCM460 cells after 2 hrs by Western blot based affinity pulldown assay; assay type: cell-based
Summary of the method: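 Streptavidin magnetic beads loaded with the biotin probe (50 µg/100 µL), 30 min at 4 °C, then free sites blocked with biotin. Beads incubated with NCM460 colonic cell lysate for 2 h at 4 °C with rotation and washed with TBS. Bound protein eluted in buffer with 2% SDS at 95 °C for 5 min. Analysed by SDS-PAGE and western blot with anti-Keap1 antibody.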

[3] = target: T1, Kelch-like ECH-associated protein 1; experiment: Binding affinity to human KEAP1 kelch domain (322 to 609 residues) expressed in Escherichia coli Arctic(DE3) cells by biolayer interferometry method
Summary of the method: (§1)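 Biotinylated probe immobilized on super streptavidin biosensor tips. Sequence: baseline, loading, second baseline, Keap1 Kelch domain association (kon), then dissociation (koff). Six Keap1 concentrations tested, all at 30 °C. Kinetic constants fitted from the sensorgrams, and Kd taken as koff/kon.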

[4] = target: T1, Kelch-like ECH-associated protein 1; experiment: Binding affinity to human KEAP1 kelch domain (322 to 609 residues) expressed in Escherichia coli Arctic(DE3) cells assessed as association constant by biolayer interferometry method; summary of the method: as §1
[5] = target: T1, Kelch-like ECH-associated protein 1; experiment: Binding affinity to human KEAP1 kelch domain (322 to 609 residues) expressed in Escherichia coli Arctic(DE3) cells assessed as dissociation constant by biolayer interferometry method; summary of the method: as §1
[6] = target: T1, Kelch-like ECH-associated protein 1; experiment: Binding affinity to human KEAP1 kelch domain (322 to 609 residues) expressed in Escherichia coli Arctic(DE3) cells at 0.05 mM by isothermal titration calorimetry
Summary of the method: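 ITC at 25 °C. Lyophilized Keap1 Kelch domain and the FITC probe both dissolved in 10 mM HEPES pH 7.4. Nineteen 2 µL injections of 0.05 mM probe, 2.5 min apart, stirred at 750 rpm, into cell holding 0.005 mM Kelch domain. Kd obtained from a 1:1 binding model fit.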

[7] = target: T1, Kelch-like ECH-associated protein 1; experiment: Binding affinity to KEAP1 kelch domain in nucleus of human NCM460 cells at 10 uM after 10 hrs by DAPI staining based confocal microscopic analysis; assay type: cell-based
Summary of the method: (§2)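 NCM460 colonic cells exposed to the FITC probe at 10 µM for 10 h, then fixed. Keap1 primary antibody applied overnight at 4 °C, then Alexa Fluor-labelled goat anti-rabbit secondary for 1 h at 37 °C. Nuclei stained with DAPI. Imaged by laser scanning confocal microscopy at excitation 570 and 340 nm for co-localization. Three separate experiments.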

[8] = target: T1, Kelch-like ECH-associated protein 1; experiment: Binding affinity to KEAP1 kelch domain in cytoplasm of human NCM460 cells at 10 uM after 10 hrs by DAPI staining based confocal microscopic analysis; assay type: cell-based; summary of the method: as §2

Molecule `COc1ccc(S(=O)(=O)N(CC(=O)O)c2ccc(N(CC(=O)O)S(=O)(=O)c3ccc(NC(=O)CCCC(=O)NCCN)cc3)c3ccccc23)cc1` has an IC50 [1] of 30.7 nM.

In the case of `COc1ccc(S(=O)(=O)N(CC(=O)O)c2ccc(N(CC(=O)O)S(=O)(=O)c3ccc(NC(=O)CCCC(=O)NCCNC(=O)CCCC[C@@H]4SC[C@@H]5NC(=O)N[C@@H]54)cc3)c3ccccc23)cc1`, the Activity [2] is reported as “Active”, the IC50 [1] is reported as 74 nM and the Activity [3] is reported as “Dose-dependent effect”. It also gave a Kd [3] of 21.6 nM, a K [4] of 6.24 ×10⁴ /M/s and a K [5] of 1.35 ×10⁻³ /s.

In the case of `COc1ccc(S(=O)(=O)N(CC(=O)O)c2ccc(N(CC(=O)O)S(=O)(=O)c3ccc(NC(=O)CCCC(=O)NCCNC(=S)Nc4ccc5c(c4)C(=O)OC54c5ccc(O)cc5Oc5cc(O)ccc54)cc3)c3ccccc23)cc1`, the EC50 [1] is reported as 14.7 nM, the Kd [6] is reported as 29.1 nM and the Activity [7] is reported as “Active”. For the same molecule, the Activity [8] was “Active”.
